Laboratory results as given in ChEMBL document CHEMBL5649170, “Sustained microglial depletion with CSF1R inhibitor impairs parenchymal plaque development in an Alzheimer's disease model” (Nat Commun, 2019).
pIC50: −log10 of the molar value. Activity calls are given as the source filed them. The calls are words filed in the database; no cut-off is given here.

Key:
[1] = target: Serine/threonine-protein kinase D1 (Homo sapiens, UniProt Q15139); test: Inhibition of PRKD1 (unknown origin)
[2] = Oral bioavailability in mouse at 45 mg/kg administered as single via gavage; type: ADME, organism-based; details: in vivo
[3] = target: Glycogen synthase kinase-3 beta (Homo sapiens, UniProt P49841); test: Inhibition of GSK3B (unknown origin)
Sequence of Glycogen synthase kinase-3 beta (P49841 whole entry): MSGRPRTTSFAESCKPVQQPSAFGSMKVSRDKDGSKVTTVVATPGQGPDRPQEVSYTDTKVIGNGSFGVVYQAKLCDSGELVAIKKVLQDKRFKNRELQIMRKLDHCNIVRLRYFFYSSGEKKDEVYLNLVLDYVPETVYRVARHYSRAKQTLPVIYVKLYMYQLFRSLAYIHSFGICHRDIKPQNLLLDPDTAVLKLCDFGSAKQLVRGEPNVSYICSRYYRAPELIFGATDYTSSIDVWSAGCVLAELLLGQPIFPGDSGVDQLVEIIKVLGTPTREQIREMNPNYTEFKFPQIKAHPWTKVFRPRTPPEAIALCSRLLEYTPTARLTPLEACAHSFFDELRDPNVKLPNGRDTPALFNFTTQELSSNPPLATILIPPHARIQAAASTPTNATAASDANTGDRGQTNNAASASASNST

Mus musculus [4] = test: Antialzheimer activity in 5XFAD mouse assessed as number of Iba positive cells per FOV in retro spinal cortex at 1200 ppm administered as rodent chow starting from 1.5 months and measured after 4 months (reference value: 210 to 529); type: functional; details: route po, time 2.5 months, 1825 h
Mus musculus [5] = test: Antialzheimer activity in 5XFAD mouse assessed as iron reactivity by measuring hemosiderin intensity of prussian blue staining in thalamus at 1200 ppm administered as rodent chow starting from 1.5 months and measured after 7 months by confocal microscopic analysis (reference value: 0.39 to 3.131 a.u.); type: functional; details: route po, time 5.5 months, 4015 h
Summary of the method: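 Wild-type or 5xFAD mice fed PLX5622 (1200 ppm) in AIN-76A chow from 1.5 months of age, examined in 4- and 7-month-old cohorts. Brain sections stained with a Prussian blue kit per kit instructions to detect iron deposits (microbleeds).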

[6] = target: Tyrosine-protein kinase ITK/TSK (Homo sapiens, UniProt Q08881); test: Inhibition of ITK (unknown origin)
Sequence of Tyrosine-protein kinase ITK/TSK (Q08881 whole entry): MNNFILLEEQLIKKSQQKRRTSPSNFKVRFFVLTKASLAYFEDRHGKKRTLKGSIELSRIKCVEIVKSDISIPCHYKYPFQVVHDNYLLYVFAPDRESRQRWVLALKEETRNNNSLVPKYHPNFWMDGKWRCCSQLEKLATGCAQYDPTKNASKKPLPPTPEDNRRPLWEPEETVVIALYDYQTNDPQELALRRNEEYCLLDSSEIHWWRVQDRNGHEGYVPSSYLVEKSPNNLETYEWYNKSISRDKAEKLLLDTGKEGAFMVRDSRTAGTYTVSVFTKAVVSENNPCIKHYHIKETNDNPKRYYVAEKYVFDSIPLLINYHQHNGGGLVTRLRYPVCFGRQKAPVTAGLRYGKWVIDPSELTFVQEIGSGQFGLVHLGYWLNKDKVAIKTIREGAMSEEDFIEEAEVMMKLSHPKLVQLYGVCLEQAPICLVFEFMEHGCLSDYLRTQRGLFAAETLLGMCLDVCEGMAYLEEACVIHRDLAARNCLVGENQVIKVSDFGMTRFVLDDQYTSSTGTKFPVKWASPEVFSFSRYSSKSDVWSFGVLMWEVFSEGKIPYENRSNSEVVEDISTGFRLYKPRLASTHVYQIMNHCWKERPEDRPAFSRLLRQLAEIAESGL

Mus musculus [7] = test: Antialzheimer activity in 5XFAD mouse assessed as amyloidbeta42 level in detergent soluble cortex fraction measured per microgram protein at 1200 ppm administered as rodent chow starting from 1.5 months and measured after 7 months by ELISA (reference value: 0 to 0.239 pg); type: functional; details: route po, time 5.5 months, 4015 h
Summary of the method: (§1)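 PLX5622 at 1200 ppm in chow given to 5xFAD mice from 1.5 months to 4 or 7 months of age; cortex and thalamus homogenized in TPER (detergent-soluble), pellets re-homogenized in 70% formic acid and spun 100,000 g, 1 h, 4 °C (insoluble); protein by Bradford/Lowry; Aβ species measured by Meso Scale electrochemiluminescence immunoassay, normalized to protein; n = 7–8 per group at 7 months.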

[8] = target: Serine/threonine-protein kinase MRCK alpha (Homo sapiens, UniProt Q5VT25); test: Inhibition of CDC42_BPA (unknown origin)
Sequence of Serine/threonine-protein kinase MRCK alpha (Q5VT25 whole entry): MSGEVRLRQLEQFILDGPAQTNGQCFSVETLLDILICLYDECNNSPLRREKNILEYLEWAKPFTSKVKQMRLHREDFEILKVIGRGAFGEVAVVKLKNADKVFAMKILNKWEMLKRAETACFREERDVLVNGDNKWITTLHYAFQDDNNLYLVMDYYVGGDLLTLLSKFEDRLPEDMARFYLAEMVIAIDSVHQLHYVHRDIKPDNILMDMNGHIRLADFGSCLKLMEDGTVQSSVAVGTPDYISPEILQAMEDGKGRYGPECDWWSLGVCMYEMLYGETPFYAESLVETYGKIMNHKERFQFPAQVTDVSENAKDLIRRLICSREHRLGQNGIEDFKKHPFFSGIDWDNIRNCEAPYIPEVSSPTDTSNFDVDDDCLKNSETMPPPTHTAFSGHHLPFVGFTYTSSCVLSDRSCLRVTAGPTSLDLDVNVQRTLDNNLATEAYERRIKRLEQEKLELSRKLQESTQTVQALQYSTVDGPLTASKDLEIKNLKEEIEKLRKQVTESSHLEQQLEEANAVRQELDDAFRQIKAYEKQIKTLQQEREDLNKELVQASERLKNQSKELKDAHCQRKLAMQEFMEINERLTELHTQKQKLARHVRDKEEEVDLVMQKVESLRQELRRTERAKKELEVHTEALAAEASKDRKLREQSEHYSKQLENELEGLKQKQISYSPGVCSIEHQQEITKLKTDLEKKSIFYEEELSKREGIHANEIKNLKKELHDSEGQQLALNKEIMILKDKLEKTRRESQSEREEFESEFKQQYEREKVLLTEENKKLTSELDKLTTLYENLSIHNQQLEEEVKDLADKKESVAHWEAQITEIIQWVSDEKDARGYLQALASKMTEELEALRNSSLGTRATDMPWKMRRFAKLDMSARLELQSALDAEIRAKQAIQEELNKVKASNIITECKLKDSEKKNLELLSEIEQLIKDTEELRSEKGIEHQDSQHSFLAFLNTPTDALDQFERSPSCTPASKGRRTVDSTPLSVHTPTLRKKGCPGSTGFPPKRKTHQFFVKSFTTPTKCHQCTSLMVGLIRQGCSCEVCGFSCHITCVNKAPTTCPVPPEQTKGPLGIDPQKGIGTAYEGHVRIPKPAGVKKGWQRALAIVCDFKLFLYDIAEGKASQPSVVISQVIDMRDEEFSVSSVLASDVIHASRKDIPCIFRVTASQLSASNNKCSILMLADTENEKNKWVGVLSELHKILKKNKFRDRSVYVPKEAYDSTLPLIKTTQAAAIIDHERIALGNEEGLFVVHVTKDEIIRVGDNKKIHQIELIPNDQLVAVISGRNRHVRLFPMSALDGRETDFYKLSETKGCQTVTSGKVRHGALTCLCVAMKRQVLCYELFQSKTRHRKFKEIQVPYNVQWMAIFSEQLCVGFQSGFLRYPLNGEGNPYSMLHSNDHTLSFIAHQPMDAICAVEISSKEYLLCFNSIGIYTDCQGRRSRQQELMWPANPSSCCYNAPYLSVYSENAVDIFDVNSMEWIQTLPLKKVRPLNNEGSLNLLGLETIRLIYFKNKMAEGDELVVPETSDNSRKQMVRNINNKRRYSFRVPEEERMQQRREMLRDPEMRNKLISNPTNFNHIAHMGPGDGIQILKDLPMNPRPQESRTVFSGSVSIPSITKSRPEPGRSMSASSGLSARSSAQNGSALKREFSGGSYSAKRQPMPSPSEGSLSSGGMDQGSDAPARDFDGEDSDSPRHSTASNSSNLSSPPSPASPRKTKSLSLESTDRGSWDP

Mus musculus [9] = test: Antialzheimer activity in 5XFAD mouse assessed as amyloidbeta40 level in detergent insoluble thalamus fraction measured per microgram protein at 1200 ppm administered as rodent chow starting from 1.5 months and measured after 7 months by ELISA (reference value: 57.876 to 502395 pg); type: functional; details: route po, time 5.5 months, 4015 h; summary of the method: as §1
[10] = Effect on Chrm3 gene expression in wildtype mouse hippocampus assessed as percent change in Reads Per kilo base per Million mapped reads at 1200 ppm administered as rodent chow starting from 1.5 months and measured after 7 months by RNA-Seq analysis (reference value: 85.337 to 114.189 %); type: functional; details: route po, time 5.5 months, 4015 h
Summary of the method: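 WT and 5xFAD mice were treated with 1200 ppm PLX5622 chow or control chow from 1.5 to 7 months of age. Brains were microdissected into cortex, hippocampus and thalamus, and RNA was extracted from tissue powder. Whole-transcriptome RNA-Seq libraries were sequenced, with n = 4 per group per region (48 samples).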

Mus musculus [11] = test: Antialzheimer activity in 5XFAD mouse assessed as average diameter of claudin-5 blood vessels in Thio-S negative thalamus at 1200 ppm administered as rodent chow starting from 1.5 months and measured after 4 months by immunolabeling analysis; type: functional; details: route po, time 2.5 months, 1825 h
[12] = AUC (0 to infinity) in male rat at 45 mg/kg, po administered as single dose via gavage; type: ADME, organism-based; details: in vivo
Mus musculus [13] = test: Antialzheimer activity in 5XFAD mouse assessed as amyloidbeta40 level in detergent soluble thalamus fraction measured per microgram protein at 1200 ppm administered as rodent chow starting from 1.5 months and measured after 7 months by ELISA (reference value: 0 to 0.047 pg); type: functional; details: route po, time 5.5 months, 4015 h; summary of the method: as §1
Mus musculus [14] = test: Prevention of Hgf gene downregulation in 5XFAD mouse hippocampus at 1200 ppm administered as rodent chow starting from 1.5 months and measured after 7 months by Nanostring analysis; type: functional, tissue-based; details: route po, time 5.5 months
[15] = Effect on Csf1r RPKM gene expression in 5XFAD mouse thalamus at 1200 ppm administered as rodent chow starting from 1.5 months and measured after 7 months by RNA-Seq analysis (reference value: 27.112 to 32.871 RPKM); type: functional; details: route po, time 5.5 months, 4015 h
Mus musculus [16] = test: Effect on circulating leukocytes in wildtype mouse assessed as percentage of CD45+/PI- cells expressing CD11b at 1200 ppm administered as rodent chow for 10 to 24 weeks (reference value: 6.22 to 25.7 %); type: functional; details: route po, time 10-24 weeks
[17] = AUC (0 to 24 hrs) in mouse plasma at 300 ppm administered as rodent chow for 14 days; type: ADME, cell-free; details: route po, time 14 day
[18] = target: T1, Macrophage colony-stimulating factor 1 receptor (Mus musculus) (UniProt P09581); test: In vivo inhibition of CSF1R in wildtype mouse assessed as number of GFAP positive cell per FOV in somatosensory cortex at 1200 ppm administered as rodent chow for 10 to 24 weeks by immunolabelling based confocal microscopic analysis (reference value: 4 to 34); type: functional; details: route po, time 10-24 weeks
T1 sequence (whole entry): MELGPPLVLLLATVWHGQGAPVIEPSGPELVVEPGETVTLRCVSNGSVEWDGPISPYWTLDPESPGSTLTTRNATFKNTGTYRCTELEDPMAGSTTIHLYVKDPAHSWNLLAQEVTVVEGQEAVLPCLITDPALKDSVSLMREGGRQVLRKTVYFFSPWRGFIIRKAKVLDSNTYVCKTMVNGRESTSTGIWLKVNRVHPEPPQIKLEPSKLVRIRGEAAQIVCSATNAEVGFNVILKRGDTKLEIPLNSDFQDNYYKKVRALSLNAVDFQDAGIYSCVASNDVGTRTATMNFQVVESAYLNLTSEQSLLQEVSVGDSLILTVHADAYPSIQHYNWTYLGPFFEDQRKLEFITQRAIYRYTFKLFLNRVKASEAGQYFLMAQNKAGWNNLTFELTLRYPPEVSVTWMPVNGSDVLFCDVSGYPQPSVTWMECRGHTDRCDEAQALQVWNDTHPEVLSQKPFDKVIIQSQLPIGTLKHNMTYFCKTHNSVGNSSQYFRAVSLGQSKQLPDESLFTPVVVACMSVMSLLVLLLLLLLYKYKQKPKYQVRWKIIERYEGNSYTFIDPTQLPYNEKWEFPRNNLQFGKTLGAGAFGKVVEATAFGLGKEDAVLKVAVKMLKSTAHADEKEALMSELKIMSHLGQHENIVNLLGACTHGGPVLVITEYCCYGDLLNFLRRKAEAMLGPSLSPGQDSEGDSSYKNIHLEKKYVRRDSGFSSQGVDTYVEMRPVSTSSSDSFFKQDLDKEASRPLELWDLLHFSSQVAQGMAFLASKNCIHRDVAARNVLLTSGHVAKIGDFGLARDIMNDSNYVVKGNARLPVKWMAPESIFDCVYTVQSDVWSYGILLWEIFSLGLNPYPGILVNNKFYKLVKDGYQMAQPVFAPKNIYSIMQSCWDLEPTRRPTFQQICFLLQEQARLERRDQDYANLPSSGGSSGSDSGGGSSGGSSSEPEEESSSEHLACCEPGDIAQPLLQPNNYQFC

Sequence of Serine/threonine-protein kinase D1 (Q15139 whole entry): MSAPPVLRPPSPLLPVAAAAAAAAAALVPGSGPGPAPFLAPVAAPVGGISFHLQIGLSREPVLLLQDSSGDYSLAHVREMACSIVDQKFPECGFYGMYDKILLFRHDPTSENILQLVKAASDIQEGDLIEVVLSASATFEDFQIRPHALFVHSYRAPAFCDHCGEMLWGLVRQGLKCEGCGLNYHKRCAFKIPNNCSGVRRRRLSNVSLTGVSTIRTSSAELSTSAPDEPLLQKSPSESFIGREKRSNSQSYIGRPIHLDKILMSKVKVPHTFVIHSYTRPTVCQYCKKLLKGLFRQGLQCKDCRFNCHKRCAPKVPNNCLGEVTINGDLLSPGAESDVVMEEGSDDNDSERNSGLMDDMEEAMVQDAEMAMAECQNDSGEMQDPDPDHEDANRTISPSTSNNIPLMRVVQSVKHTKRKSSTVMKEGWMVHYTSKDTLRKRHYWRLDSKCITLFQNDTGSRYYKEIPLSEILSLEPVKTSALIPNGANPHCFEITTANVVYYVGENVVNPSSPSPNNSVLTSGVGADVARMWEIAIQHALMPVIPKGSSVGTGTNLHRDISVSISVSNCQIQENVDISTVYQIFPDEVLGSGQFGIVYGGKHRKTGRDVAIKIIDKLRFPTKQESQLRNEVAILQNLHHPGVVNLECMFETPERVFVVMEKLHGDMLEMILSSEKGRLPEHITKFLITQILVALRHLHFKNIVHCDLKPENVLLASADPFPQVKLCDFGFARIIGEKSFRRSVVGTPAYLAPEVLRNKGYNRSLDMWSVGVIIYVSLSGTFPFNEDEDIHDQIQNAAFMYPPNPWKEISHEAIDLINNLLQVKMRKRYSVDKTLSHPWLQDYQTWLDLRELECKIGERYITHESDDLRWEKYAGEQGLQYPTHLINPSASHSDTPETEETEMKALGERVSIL

In the case of COc1ncc(F)cc1CNc1ccc(Cc2c[nH]c3ncc(C)cc23)c(F)n1 [PLX-5622], the pIC50 [1] was less than 6.00, the bioavailability [2] was 59% and the pIC50 [3] was less than 6.00. It also gave an Activity (Mus musculus [4]) of 0, a Flu intensity (Mus musculus [5]) of 0.1 a.u and a pIC50 [6] of less than 6.00. The Activity (Mus musculus [7]) was 0 pg, the pIC50 [8] was less than 6.00 and the Activity (Mus musculus [9]) was 100.854 pg. The Activity [10] was 79.458%, the Activity (Mus musculus [11]) was 1.854 um and the AUC(0-inf) [12] was 99.6 µg·h/mL. For the same compound, the Activity (Mus musculus [13]) was 0 pg, the Activity (Mus musculus [14]) was “Active” and the Activity [15] was 0.221 RPKM. For the same compound, the Activity (Mus musculus [16]) was 18.9%, the AUC at 336 h [17] was 104 µg·h/mL and the Activity [18] was 5.
